Source: PubChem (several laboratories)
UBC9 SUMO inh – inhibitors of in vitro SUMOylation cascade, primary screen, biochemical, HTRF, uHTS; 0.36% of 290,000 active; HTRF SUMOylation assay, SAE1/SAE2 + UBC9; inhibition, % at 35 µM; in the data active means inhibition above about 50%, passing the limit was not always enough
UBC13 inh – UBC13 polyubiquitin chain formation inhibitors, primary screen, biochemical, TR-FRET, uHTS; Ubiquitin-conjugating enzyme E2 N (Homo sapiens), P61088; 0.47% of 330,000 active; AID 485273, 2010; inhibition, % at 20 µM; in the data active means inhibition above about 45%, passing the limit was not always enough
Rin1-Abl PPI inh – inhibitors of Rin1-Abl protein binding, primary screen, biochemical, TR-FRET; 0.4% of 360,000 active; Tyrosine-protein kinase ABL1 (Homo sapiens) + Ras and Rab interactor 1 (Homo sapiens), …; inhibition, % at 7.35 µM; AID 588664, 2011; in the data active means inhibition above about 5%, passing the limit was not always enough
ALR H2O2 inh – inhibitors of human ALR sulfhydryl oxidase, primary screen, biochemical, H2O2 detection, HRP-luminol luminescence, single point; inhibition, % (no concentration beside the values); FAD-linked sulfhydryl oxidase ALR (Homo sapiens), P55789; purified ALR, DTT oxidation; 3.8% of 290,000 active;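 active means mean replicate inhibition above about 79%, with every replicate also reaching it, limit read from the data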
RBBP9 inh – human RBBP9 inhibitors, primary screen, biochemical, fluorescence polarization, FP-Rh probe, HTS; Serine hydrolase RBBP9 (Homo sapiens), O75884; recombinant RBBP9; inhibition, % at 7.94 µM; 0.2% of 220,000 active; AID 1515, 2009;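 active means inhibition above the campaign mean of all tested compounds plus 3 SD, cut at about 14% in these data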
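Test system – recombinant human RBBP9 · Input – RBBP9 2.5 µM in dispensing solution, pre-mixing · Medium – Tris buffer pH 8.0, NaCl, Pluronic · Schedule – preincubation 30 min plus labeling 45 min at 25 °C · Measured by – fluorescence polarization · Measure – % inhibition · Controls – DMSO and no-protein wells · Replicates – one well per compound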
PREPL inh – PREPL enzyme inhibitors, primary screen, biochemical, fluorescence polarization | Prolyl endopeptidase-like (Homo sapiens), Q4J6C6 | recombinant PREPL, fluorescence polarization activity-based probe | inhibition, % at 5.96 µM | 0.68% of 320,000 active | AID 2751, 2010; in the data active means inhibition above about 43%
Target sequence (Q4J6C6 whole entry, looked up): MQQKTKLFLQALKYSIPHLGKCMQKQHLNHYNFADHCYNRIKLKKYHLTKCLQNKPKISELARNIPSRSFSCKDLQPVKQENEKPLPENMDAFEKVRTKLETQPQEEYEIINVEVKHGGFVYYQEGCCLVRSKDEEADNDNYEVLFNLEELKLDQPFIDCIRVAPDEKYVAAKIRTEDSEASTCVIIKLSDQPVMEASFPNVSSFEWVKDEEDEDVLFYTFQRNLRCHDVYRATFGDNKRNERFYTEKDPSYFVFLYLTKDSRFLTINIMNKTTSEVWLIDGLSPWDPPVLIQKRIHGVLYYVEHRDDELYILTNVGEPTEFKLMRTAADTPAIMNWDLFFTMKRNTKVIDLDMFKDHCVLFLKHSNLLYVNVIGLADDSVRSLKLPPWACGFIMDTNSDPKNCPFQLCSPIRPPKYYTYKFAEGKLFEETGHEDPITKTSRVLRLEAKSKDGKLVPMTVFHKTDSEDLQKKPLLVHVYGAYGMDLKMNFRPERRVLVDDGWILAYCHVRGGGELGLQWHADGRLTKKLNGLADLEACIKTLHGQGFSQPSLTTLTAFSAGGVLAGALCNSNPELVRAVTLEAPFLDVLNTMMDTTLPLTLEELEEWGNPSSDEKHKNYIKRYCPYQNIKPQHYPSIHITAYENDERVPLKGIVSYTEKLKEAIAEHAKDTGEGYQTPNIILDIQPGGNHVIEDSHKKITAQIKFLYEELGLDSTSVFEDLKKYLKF
A number is an active result; 0 = inactive; ? = inconclusive; - = no result shown. An excerpt weighted towards active compounds, which were near 4.3% of everything screened.

SMILES | UBC9 SUMO inh | UBC13 inh | Rin1-Abl PPI inh | ALR H2O2 inh | RBBP9 inh | PREPL inh
COc1cc(/C=C2\CCCc3c2nc2ccccc2c3C(=O)O)cc(Br)c1O | 0 | 0 | 0 | 97 | - | 0
O=C(CCN1c2ccccc2Sc2ccccc21)OCC(=O)N1CCN(C(=O)c2ccco2)CC1 | 0 | 0 | 0 | 91.5 | 0 | 0
CCc1cc(C(=O)c2ccc(OC)cc2)c(N)s1 | 0 | 0 | 0 | 99 | 0 | 0
Cc1ccc(-n2c(SCC(=O)Nc3ccc4c5c(cccc35)CC4)nc(O)cc2=O)cc1 | 0 | 0 | 0 | - | 0 | 0
O=C(C=P(c1ccccc1)(c1ccccc1)c1ccccc1)c1ccccc1-c1ccccc1C(=O)C=P(c1ccccc1)(c1ccccc1)c1ccccc1 | - | - | 0 | - | - | -
CC(=O)NC(CC(=O)OCC(=O)Nc1ccc2c(c1)OCO2)c1ccccc1 (stereo unspecified) | 0 | 0 | 0 | - | - | 0
COCCN(C(=O)Nc1ccccc1OC)c1nc2ccccc2s1 | 0 | 0 | 0 | 0 | - | 0
COC(=O)C(C(=O)OC)C1C=CCN(C(C)=O)C1 (stereo unspecified) | - | - | 0 | - | - | -
Nc1nc2ccc(C(=O)Nc3ccccc3)cc2s1 | 0 | 0 | 0 | 98 | 0 | 0
COc1cccc(/C=N/NC(=O)c2cc3c(OC)ccc(OC)c3[nH]2)c1O | 0 | 0 | 0 | 0 | - | 0
CC1CCN(Cc2ccc(NC(=O)CC3Oc4ccccc4NC3=O)cc2)CC1 (stereo unspecified) | 0 | 0 | 0 | 92 | 0 | 0
Cc1ccc(-c2nc3ncccn3c2NC(=O)C2CC2)cc1 | 0 | 0 | 0 | 0 | 0 | 0
Cc1cc(C(=O)N2CCN(c3ccccc3O)CC2)c(C)o1 | - | 0 | 0 | 98 | - | 0
Cc1ccc(/C=C(\NC(=O)c2ccc(C)cc2)c2nc(=S)[nH][nH]2)cc1 | 0 | 0 | 0 | 0 | 0 | 0
CCC(C(=O)O)P(=O)(c1ccc(Cl)cc1)c1ccc(Cl)cc1 (stereo unspecified) | 0 | 0 | 0 | 0 | 0 | 0
CCc1ccccc1Nc1ccc(C(=O)O)cc1N | 0 | 0 | 0 | 99 | 0 | 0
COCCN1CCn2c(nc3cc(NC(=O)c4ccc(OC)cc4)ccc32)C1 | 0 | 0 | 0 | 0 | 0 | 0
CCc1nnc(NS(=O)(=O)c2ccc(NC(=O)c3cccc([N+](=O)[O-])c3)cc2)s1 | 0 | 0 | 0 | 0 | - | 0
Cc1ccc(O)c(CNc2cccc(C)n2)c1 | 0 | 0 | 0 | - | - | -
C[C@@H]1CN([C@H](C)CO)C(=O)CCCn2cc(nn2)CO[C@H]1CN(C)S(=O)(=O)c1ccccc1C#N | - | - | 0 | - | - | -
Clc1ccc(-c2nnc3sc(-c4ccc(Br)o4)nn23)cc1 | 0 | 0 | 0 | 0 | 0 | 0
C=CCOc1cccc(CNc2cccc(C(=O)O)c2)c1 | 0 | 0 | 0 | 0 | 0 | 0
O=S(=O)(Nc1ccc(N2CCCCC2)cc1)c1cccc2cccnc12 | 0 | 0 | 0 | 98 | 0 | 0
CC(=O)c1ccccc1OC(=O)COc1ccc(Cl)cc1C | 0 | 0 | - | 96 | 0 | 0
O=C(CSc1ccc(C(F)(F)F)cc1[N+](=O)[O-])Nc1ccc2ccccc2c1 | 0 | 0 | 0 | 99 | 0 | 0
SMILES | UBC9 SUMO inh | UBC13 inh | Rin1-Abl PPI inh | ALR H2O2 inh | RBBP9 inh | PREPL inh
O=c1c2c(-c3cccs3)csc2ncn1-c1ccccc1 | 0 | 0 | 0 | 0 | 0 | 0
Cc1ccc(NC2=C(NCCO)C(=O)c3ccccc3C2=O)cc1 | 0 | 0 | 0 | 100 | 0 | 0
C#CCOCCOCCOCCNc1nc(N2CCN(C(=O)[C@H](CCC(=O)O)n3cc(C(N)Cc4ccc(O)cc4)nn3)CC2)nc(N2CCN(C(=O)[C@H](Cc3ccc(O)cc3)n3cc(C(N)[C@H](C)CC)nn3)CC2)n1 (stereo partly specified) | 0 | 0 | - | - | - | -
CCN1CCCc2cc(CN(CCN3CCOCC3)C(=O)Nc3ccc(C)c(C)c3)ccc21 | 0 | 0 | 0 | 99 | 0 | 0
O=C(Nc1nncs1)C1CC(=O)N(CCc2ccc(F)cc2)C1 (stereo unspecified) | 0 | 0 | 0 | 0 | - | 0
O=C(NCCN1CCN(c2ccccc2)CC1)c1cccc(Cl)c1 | 0 | 0 | 0 | 98 | - | 0
CCN1CCS/C1=C\C=C\C1=[N+](CC)CCS1 | 0 | - | 0 | - | 0 | -
Cc1cc(C)nc(-n2nc(C)cc2Nc2ccccc2)n1 | 0 | 0 | 0 | 98 | 0 | 0
O=C(Nc1ccccc1)NN(C(=O)CCl)c1ccccc1 | 0 | 0 | 0 | 0 | - | 0
COc1cccc2c3c(c(=O)[nH]c12)CCC(C)(C)O3 | 0 | 0 | 0 | 98 | 0 | 0
CC(=O)N1CCc2cc(S(=O)(=O)NCCC(=O)Nc3cccc(C)c3)ccc21 | 0 | 0 | 0 | 0 | 0 | 0
Cc1cc(C)n(CC(O)CN2c3ccccc3Sc3ccccc32)n1 (stereo unspecified) | 0 | 0 | 0 | 99 | 0 | 0
CN(C)c1ccc(C(c2ccc(N(C)C)cc2)C(O)c2ccccc2)cc1 (stereo unspecified) | - | - | 0 | - | - | -
CCN(CC)CCn1c2c(c(SCC(=O)Nc3ccccc3Cl)nc1=O)CCCC2 | - | 0 | 0 | 0 | - | 0
O=C(Nc1ccc(O)cc1)/C(=C\c1ccncc1)NC(=O)c1ccccc1 | 0 | 0 | 0 | 99 | 0 | 0
Nc1cccc2c1C(=O)N(C(=O)/C=C/c1cccc(F)c1)C2=O | 0 | 0 | 0 | 98 | 0 | 0
O=S(=O)(NCCCCNS(=O)(=O)c1c(F)cccc1F)c1ccc2c(c1)OCCO2 | - | 0 | 0 | 0 | - | 0
Cc1c(C(=O)Nc2ccc(F)cc2)cn2c(nc3ccccc32)c1C#N | 53.0 | 0 | 0 | 0 | 0 | 0
Cc1cc(C)nc(NS(=O)(=O)c2ccc(NC(=O)NC3CCCCC3)cc2)n1 | 0 | 0 | 0 | 98.4 | 0 | 0
C=CCn1c(SCC(=O)NC2CCCC2)nc2c([nH]c3ccccc32)c1=O | 0 | 0 | 0 | 0 | - | 0
Cc1cccc([N+](=O)[O-])c1NC(=O)COC(=O)c1nc2nccc(C)n2n1 | - | 0 | 0 | - | - | 0
COc1ccc(/C=N/NC(=O)CCc2c(C)n[nH]c2C)cc1O | 0 | 0 | 0 | 99 | 0 | 0
O=C1/C(=C\c2ccco2)CCC/C1=C\c1ccco1 | 52 | 0 | 0 | 0 | 0 | 0
CCOC(=O)Nc1cc(N)ncn1 | - | - | 0 | - | - | -
CCS(=O)(=O)N1Cc2ccccc2CC1C(=O)N1CCN(c2ccccc2)CC1 (stereo unspecified) | 0 | 0 | 0 | 97.8 | 0 | 0
O=C(NC(=S)NNC(=O)c1ccco1)c1ccccc1 | 0 | 0 | 0 | 88 | - | 0
CCOC(=O)Cn1c(=S)[nH]c2c(oc3ccc(Cl)cc32)c1=O | 0 | ? | 0 | 96 | 0 | 0
